hK5 inh = kallikrein 5 (human) inhibition. Q9Y337. AID 873. actives 0.59% (n = 210,000). recombinant hK5, fluorogenic AMC substrate cleavage. inhibition, % at 5 µM;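 active = inhibition of 40% or more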;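 also: 0% = enzyme controls without compound and 100% = no-enzyme blanks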
thrombin 1536 = blocks human thrombin protease activity; inhibition, % at 5 µM; actives 0.26% (n = 220,000); P00734; alpha-thrombin, Boc-VPR-AMC fluorogenic substrate cleavage;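 active = inhibition at or above 40%; inactive = inhibition below 40%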;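 also: 0% = enzyme with no compound and 100% = wells without enzyme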
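System – human alpha-thrombin protein · Reagent – Boc-VPR-AMC substrate, 15 µM final · Compound – 5 µM single dose in 0.2% DMSO · Schedule – reaction at room temperature · Technique – AMC fluorescence at 355 nm excitation and 460 nm emission · Read-out basis – % inhibition relative to enzyme controls and enzyme-free blanks · Control set – no-compound enzyme wells and no-enzyme blanks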
FXIIa inh 1536 = blocks human coagulation factor XIIa protease activity | purified FXIIa, Boc-QGR-AMC fluorogenic substrate, 2 h | inhibition, % at 5 µM | actives 0.3% (n = 220,000) | AID 800; in the data active = inhibition above about 40%;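 also: 0% = enzyme with no compound and 100% = blank without enzyme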
FXIa inh = inhibitors of human coagulation factor XIa; inhibition, % at 5 µM; purified FXIa, Boc-Glu-Ala-Arg-AMC fluorogenic substrate; actives 0.14% (n = 220,000);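 active = inhibition of at least 40%; inactive = inhibition below 40%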;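 also: fluorescence of freed AMC excited at 355 nm; 0% = enzyme without compound and 100% = no enzyme blank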
Target sequence (P03951 19-387 limits assumed): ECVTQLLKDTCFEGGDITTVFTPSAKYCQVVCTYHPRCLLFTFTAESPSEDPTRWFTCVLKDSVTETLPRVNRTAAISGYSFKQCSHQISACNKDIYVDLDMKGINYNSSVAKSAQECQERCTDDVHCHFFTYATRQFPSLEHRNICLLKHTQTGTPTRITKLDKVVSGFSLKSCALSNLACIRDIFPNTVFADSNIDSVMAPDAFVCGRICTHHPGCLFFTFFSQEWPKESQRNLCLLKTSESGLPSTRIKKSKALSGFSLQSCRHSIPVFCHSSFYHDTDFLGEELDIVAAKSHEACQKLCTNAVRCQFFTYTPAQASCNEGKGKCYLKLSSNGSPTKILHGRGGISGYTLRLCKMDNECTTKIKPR
Target sequence (P03951 388-625 limits assumed): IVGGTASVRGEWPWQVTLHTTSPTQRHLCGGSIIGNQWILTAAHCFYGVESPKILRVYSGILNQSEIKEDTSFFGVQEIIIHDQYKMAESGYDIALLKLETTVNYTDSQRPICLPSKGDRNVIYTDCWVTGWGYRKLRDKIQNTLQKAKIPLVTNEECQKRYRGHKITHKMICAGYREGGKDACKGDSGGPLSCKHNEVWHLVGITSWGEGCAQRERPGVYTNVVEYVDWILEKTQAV
TbHK1 inh = T. brucei hexokinase 1 inhibition; actives 0.11% (n = 220,000); inhibition, % at 10 µM; recombinant TbHK1, G6PDH-coupled NADH A340;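 active = inhibition of 50% or more in the single-dose primary screen; inactive = inhibition below 50%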
* = called active by the depositor; / = no result shown. Only some compounds are listed: those with a hit (about 1.1% of all), similar ones and a draw of the others.

SMILES | hK5 inh | thrombin 1536 | FXIIa inh 1536 | FXIa inh | TbHK1 inh
CC(C(=O)O)n1cc(Cl)cn1 (centres undefined) | 51* | 15 | 27 | 25 | 9
Cc1n[nH]c(C)c1CCCOc1ccccc1 | -18 | -2 | 5 | 6 | 0
O=S(=O)(c1ccc2ccccc2c1)N1CCN(C(=S)Nc2ccc(F)c(Cl)c2)CC1 | -24 | 1 | 19 | 5 | 11
CCC(=O)N1CCN=C1SCc1ccccc1 | 41* | 14 | 29 | 11 | 2
CCCNC(=O)Cc1c(C)oc2ccccc12 | -2 | -4 | 4 | -4 | -1
O=C(Cn1[nH]c(=O)c2ccccc2c1=O)Nc1cccc(S(=O)(=O)N2CCCCCC2)c1 | 27 | 22 | / | 52* | 12
O=C(NCc1cccc(Br)c1)C1CC(c2ccccc2C(F)(F)F)=NO1 (centres undefined) | -3 | -5 | 2 | -6 | -2
CCCOC1CCCN(Cc2nc(-c3ccc(C(=O)OC)cc3)no2)C1 (centres undefined) | 1 | 3 | 8 | 1 | 5
CSc1nc(-c2ccccc2)nn1C(=O)c1ccc(Cl)cc1 | 68* | 84* | 17 | 20 | -3
CCOc1ccccc1C(=O)Nc1cnn(Cc2ccc(F)cc2)c1 | -20 | -10 | 13 | 9 | -6
COc1ccc(/C=N\NS(=O)(=O)c2ccc(Cl)cc2)cc1COc1ccccc1[N+](=O)[O-] | 47* | 85* | 19 | 8 | 1
Cc1cc(=O)[nH]c2c1c(C)nn2C1CCCC1 | 54* | 3 | -1 | -1 | -6
COc1ccccc1NC(=S)N(Cc1ccco1)Cc1cc2cc(C)ccc2[nH]c1=O | 38 | 48* | 16 | 14 | 17
CSCCC(NS(=O)(=O)/C=C/c1ccccc1)C(=O)NCCc1ccc(S(N)(=O)=O)cc1 (centres undefined) | -4 | -5 | 7 | -3 | -10
O=C(COC(=O)c1ccc([N+](=O)[O-])s1)Nc1cccc(S(=O)(=O)NC2=NCCCCC2)c1 | 2 | 45* | 6 | 6 | -20
Cc1ccc(C(=O)N2C(CC(=O)Nc3ccc(Cl)cc3)C(=O)NC3CCCCC32)cc1 (centres undefined) | 18 | 50* | 11 | -3 | -2
Cc1c(N/N=C(\C#N)C(=O)c2ccccc2)c(=O)n(-c2ccccc2)n1C | -60 | 2 | 8 | 7 | 47
Oc1ccc(/C=N/N2CCN(C3c4ccccc4-c4ccccc43)CC2)c(O)c1 | -2 | 22 | 26 | 48* | 8
Cc1ccc(NC(=O)c2ccc(OC(=O)COc3ccc(Cl)cc3C)cc2)cc1 | -12 | -9 | 5 | 5 | 13
CS(=O)(=O)N(CC(=O)N1CCCC1)Cc1ccc(Cl)cc1 | -19 | -14 | -1 | -6 | 38
Cn1c(SCC(=O)NNC(=S)Nc2ccccc2)nnc1-c1ccncc1 | -4 | 50* | 8 | -1 | 2
Cc1ccc(S(=O)(=O)N2CCN(C(C(=O)Nc3ccc(F)cc3)c3ccccc3)CC2)cc1 (centres undefined) | 46* | 33 | 11 | 18 | 4
Cc1ccc2oc3nc(C)c(C(=O)Nc4cccc(C(F)(F)F)c4)cc3c(=O)c2c1 | 12 | -4 | -2 | -7 | -2
COc1ccc(C)cc1NC(=O)CSc1nnc(COc2ccccc2)n1Cc1ccco1 | 35 | 18 | 28 | 7 | 1
Cc1cc(O)cc(O)c1C=NCc1ccco1 | 39 | 36 | 10 | 17 | -31
SMILES | hK5 inh | thrombin 1536 | FXIIa inh 1536 | FXIa inh | TbHK1 inh
Cc1ccccc1C(=O)NNC(=O)c1ccoc1C | 63* | 16 | 0 | 2 | 4
COCCNC(=S)NN=C1CCCCCC1 | 41* | 47* | 54* | 34 | 11
COc1ccc(C2C=C(c3ccc(Br)cc3)Nc3nc(N4C(=O)CCC4=O)nn32)cc1 (centres undefined) | -85 | 53* | 13 | -3 | -6
O=C(O)c1cccc(N2CCCC2=O)c1 | 10 | -2 | 17 | 17 | 0
CC1CCCCN1C(=O)COC(=O)/C=C/c1ccc2ccccc2n1 (centres undefined) | -7 | 1 | 8 | -1 | -7
CC(C)CNc1nc2c(c(=O)n(C)c(=O)n2C)n1Cc1cccc(Br)c1 | 3 | -1 | 12 | -2 | 9
Cc1ccc(-c2nc3ccccc3[nH]2)s1 | -9 | -6 | -14 | -15 | -33
CCCc1cc(-c2[nH]ncc2-c2ccc(C(=O)OCC)o2)c(O)cc1O | -8 | -2 | 7 | -1 | 3
C=C(C)CN=c1scc(C)n1/N=C/c1ccco1 | 43* | 9 | 10 | 4 | -24
CC(C)CN1C(=O)c2ccc(C(=O)Nc3c[nH]c(=O)[nH]c3=O)cc2C1=O | -13 | -2 | 8 | 1 | -7
Cc1ccccc1OCC(=O)Nc1sc(C(=O)Nc2cccc(C)c2C)c(C)c1C#N | 45* | 5 | 13 | -1 | -10
Cc1occc1C(=O)NNC(=O)c1ccccc1C(=O)O | -7 | -5 | 0 | -6 | -4
Cc1cc(C)c(C#N)c(Oc2ccccc2Br)n1 | -2 | -4 | / | -2 | -4
CCOC(=O)c1oc2ccccc2c1NC(=O)c1ccccc1OC | 60* | -12 | 17 | 1 | -8
COc1cccc(-c2nnc(SCC(=O)Nc3ccc4c(c3)OCCO4)n2Cc2ccco2)c1 | 47* | 42* | 17 | 9 | 19
COC(=O)Cc1ccc(NC(=S)N2CCN(c3ccc(F)cc3)CC2)cc1 | 72* | 53* | 33 | -4 | -2
NC(=O)C(=O)N/N=C/c1cccc(C(F)(F)F)c1 | -2 | 0 | 7 | -3 | 0
C=C(CCC(=O)c1ccccc1)C(=O)c1ccccc1 | 19 | 41* | -6 | -1 | 1
CCOC(=O)C1CCCN(C(=O)c2cc3nc(-c4cccc(OC)c4)cc(C(F)(F)F)n3n2)C1 (centres undefined) | 54* | 19 | 26 | 23 | -20
CNC(=O)/C(C#N)=C/c1cc(C)n(-c2ccc(N3CCOCC3)cc2)c1C | 44* | -7 | 2 | -9 | -2
NC(=O)CC(NC(=O)Cc1cccc2ccccc12)c1ccc(N2CCN(c3ccc(F)cc3)CC2)c([N+](=O)[O-])c1 (centres undefined) | 6 | 0 | 9 | 3 | -4
N=C(N)c1ccc(/C=C/c2ccc(C(=N)N)cc2O)cc1 | 3 | -5 | 7 | 5 | -65
COC(=O)c1c(NC(=O)CC2SC(N)=NC2=O)sc(C)c1C (centres undefined) | -9 | -5 | 4 | -4 | -8
CC(=O)Nc1ccccc1-c1nc2ccc(C(=O)N3CCN(c4cccc(C)c4)C(C)C3)cc2[nH]c1=O (centres undefined) | 59* | 18 | 16 | -4 | -36
COC(=O)c1ccc(NC(=O)COc2ccc(S(=O)(=O)NC(C)C)cc2)cc1 | 52* | 11 | 16 | 1 | 3
CC(=O)N/C(=C\c1ccccc1)C(=O)OCC(=O)N(C)C1CCCCC1 | 44* | 10 | 18 | 5 | -6
CCC(=O)C1=C(N2CCCC2)CC(C)(C)CC1=O | 47* | 11 | 27 | 3 | -8
COc1ccc(Oc2ccccc2C=O)cc1 | 51* | 20 | 20 | 4 | -5
Cc1ccn(CC(=O)O)c(=O)c1 | -2 | -6 | 58* | 28 | 10

Assay outcomes deposited in PubChem by several laboratories.
